Measurements from PMC9083272 (RSC Advances, 2018).
Like-named read-outs stand apart in the source and are kept apart here.

Columns and labels:
[1] = Potentiometric titration, protonation constants; format: physicochemical; conditions: I = 0.15 mol dm^−3 NaCl
[2] = Potentiometric determination of complex formation constants; format: physicochemical; conditions: I = 0.15 mol dm^−3 NaCl
Outline: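 Test ligand in 3 × 10−3 mol dm−3 HCl with 0.15 mol dm−3 NaCl, in fresh DI water, titrated with carbonate-free 0.1 mol dm−3 NaOH. Runs: acid alone, ligand alone, and ligand plus Fe(III) at 3 × 10−3, 1.5 × 10−3 or 1 × 10−3 mol dm−3 (metal:ligand 1:1, 1:2, 1:3). Water bath ±0.1 °C, pH glass electrode, pH 2–11, triplicate. Log β refined jointly from the three ratios.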

[3] = Thermodynamic properties of iron; format: physicochemical; conditions: I = 0.15 mol dm^−3 NaCl
Outline: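 Log β came from potentiometric titrations at 25, 37 and 40 °C in 0.15 mol dm−3 NaCl. ΔG was computed as −2.303RT log10 β. ΔH and ΔS per species were taken as the slope and intercept, respectively, of a Van't Hoff plot across the three temperatures. Units: ΔG and ΔH in kJ mol−1, ΔS in kJ mol−1 K−1.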

[4] = cited from earlier work
[5] = 298.15 K and 0.05 M, ref Gergely et al. 21
[6] = 298.15 K and 0.15 mol dm^−3 NaNO3, ref Angkawijaya et al. 22

Question: For NCC(=O)O [Gly, glycine], which pKa1 ([1]; 25 °C) is on record?
Answer: Its pKa1 is 2.51(7).

Question: And the pKa2 ([1]; 25 °C)?
Answer: The pKa2 was 9.68(3).

Question: And the pKa1 ([1]; 37 °C)?
Answer: Its pKa1 is under 2.

Question: What about the pKa2 ([1]; 37 °C) of the same compound?
Answer: Its pKa2 is 9.37(1).

Question: And the pKa1 ([1]; 40 °C)?
Answer: Its pKa1 is under 2.

Question: What about the pKa2 ([1]; 40 °C) of the same compound?
Answer: The pKa2 was 9.27(2).

Question: What about the “log β” value ([2]; complex [MA2H−2], 25 °C) of the same compound?
Answer: The value was 6.54(5).

Question: And the “log β” value ([2]; complex [MA2H−2], 37 °C)?
Answer: The value was 7.55(4).

Question: And the “log β” value ([2]; complex [MA2H−2], 40 °C)?
Answer: Its value is 8.17(8).

Question: And the “log β” value ([2]; complex [MA2H−3], 25 °C)?
Answer: Its value is −4.65(11).

Question: What about the “log β” value ([2]; complex [MA2H−3], 37 °C) of the same compound?
Answer: The value was −2.95(5).

Question: What about the “log β” value ([2]; complex [MA2H−3], 40 °C) of the same compound?
Answer: The value was −1.57(9).

Question: And the “log β” value ([2]; complex [MA2H−4], 40 °C)?
Answer: The value was −11.78(10).

Question: And the “log β” value ([2]; complex [MA2], 25 °C)?
Answer: The value was 19.10(11).

Question: What about the “log β” value ([2]; complex [MA2], 37 °C) of the same compound?
Answer: Its value is 19.54(10).

Question: What about the “log β” value ([2]; complex [MA2], 40 °C) of the same compound?
Answer: Its value is 19.72(13).

Question: And the “log β” value ([2]; complex [MA3], 25 °C)?
Answer: Its value is 27.59(9).

Question: And the “log β” value ([2]; complex [MA3], 37 °C)?
Answer: The value was 28.35(3).

Question: What about the “log β” value ([2]; complex [MA3], 40 °C) of the same compound?
Answer: The value was 28.49(14).

Question: What about the “log β” value ([2]; complex [MAH−1], 25 °C) of the same compound?
Answer: Its value is 6.21(2).

Question: What about the “log β” value ([2]; complex [MAH−1], 37 °C) of the same compound?
Answer: Its value is 6.63(2).

Question: What about the “log β” value ([2]; complex [MAH−1], 40 °C) of the same compound?
Answer: Its value is 6.75(5).

Question: What about the “log β” value ([2]; complex [MAH−2], 25 °C) of the same compound?
Answer: The value was 2.32(2).

Question: And the “log β” value ([2]; complex [MAH−2], 37 °C)?
Answer: Its value is 3.34(3).

Question: And the “log β” value ([2]; complex [MAH−2], 40 °C)?
Answer: The value was 3.78(8).

Question: What about the “log β” value ([2]; complex [MA], 25 °C) of the same compound?
Answer: Its value is 9.17(6).

Question: What about the “log β” value ([2]; complex [MA], 37 °C) of the same compound?
Answer: The value was 9.59(3).

Question: And the “log β” value ([2]; complex [MA], 40 °C)?
Answer: Its value is 9.89(11).

Question: And the “−ΔG” value ([3]; complex [MA2H−2], 25 °C)?
Answer: Its value is 8.927 kcal/mol.

Question: What about the “−ΔG” value ([3]; complex [MA2H−2], 37 °C) of the same compound?
Answer: Its value is 10.71 kcal/mol.

Question: What about the “−ΔG” value ([3]; complex [MA2H−2], 40 °C) of the same compound?
Answer: Its value is 11.71 kcal/mol.

Question: And the ΔH ([3]; complex [MA2H−2])?
Answer: Its ΔH is 43.332 kcal/mol.

Question: And the ΔS ([3]; complex [MA2H−2])?
Answer: The ΔS was −0.73 kJ mol^−1 K^−1.

Question: What about the “−ΔG” value ([3]; complex [MA2H−3], 25 °C) of the same compound?
Answer: The value was -6.341 kcal/mol.

Question: And the “−ΔG” value ([3]; complex [MA2H−3], 37 °C)?
Answer: Its value is -4.185 kcal/mol.

Question: And the “−ΔG” value ([3]; complex [MA2H−3], 40 °C)?
Answer: The value was -2.25 kcal/mol.

Question: And the ΔH ([3]; complex [MA2H−3])?
Answer: Its ΔH is 79.802 kcal/mol.

Question: And the ΔS ([3]; complex [MA2H−3])?
Answer: Its ΔS is −1.20 kJ mol^−1 K^−1.

Question: What about the “−ΔG” value ([3]; complex [MA2], 25 °C) of the same compound?
Answer: The value was 26.104 kcal/mol.

Question: What about the “−ΔG” value ([3]; complex [MA2], 37 °C) of the same compound?
Answer: The value was 27.727 kcal/mol.

Question: What about the “−ΔG” value ([3]; complex [MA2], 40 °C) of the same compound?
Answer: The value was 28.265 kcal/mol.

Question: And the ΔH ([3]; complex [MA2])?
Answer: The ΔH was 16.12 kcal/mol.

Question: And the ΔS ([3]; complex [MA2])?
Answer: The ΔS was −0.59 kJ mol^−1 K^−1.

Question: What about the “−ΔG” value ([3]; complex [MA3], 25 °C) of the same compound?
Answer: Its value is 37.639 kcal/mol.

Question: What about the “−ΔG” value ([3]; complex [MA3], 37 °C) of the same compound?
Answer: The value was 40.244 kcal/mol.

Question: What about the “−ΔG” value ([3]; complex [MA3], 40 °C) of the same compound?
Answer: Its value is 40.827 kcal/mol.

Question: And the ΔH ([3]; complex [MA3])?
Answer: The ΔH was 26.109 kcal/mol.

Question: What about the ΔS ([3]; complex [MA3]) of the same compound?
Answer: Its ΔS is −0.89 kJ mol^−1 K^−1.

Question: And the “−ΔG” value ([3]; complex [MAH−1], 25 °C)?
Answer: The value was 8.475 kcal/mol.

Question: What about the “−ΔG” value ([3]; complex [MAH−1], 37 °C) of the same compound?
Answer: The value was 9.405 kcal/mol.

Question: And the “−ΔG” value ([3]; complex [MAH−1], 40 °C)?
Answer: The value was 9.68 kcal/mol.

Question: What about the ΔH ([3]; complex [MAH−1]) of the same compound?
Answer: Its ΔH is 15.23 kcal/mol.

Question: And the ΔS ([3]; complex [MAH−1])?
Answer: The ΔS was −0.33 kJ mol^−1 K^−1.

Question: And the “−ΔG” value ([3]; complex [MAH−2], 25 °C)?
Answer: Its value is 3.172 kcal/mol.

Question: And the “−ΔG” value ([3]; complex [MAH−2], 37 °C)?
Answer: Its value is 4.739 kcal/mol.

Question: And the “−ΔG” value ([3]; complex [MAH−2], 40 °C)?
Answer: The value was 5.416 kcal/mol.

Question: And the ΔH ([3]; complex [MAH−2])?
Answer: The ΔH was 39.888 kcal/mol.

Question: What about the ΔS ([3]; complex [MAH−2]) of the same compound?
Answer: The ΔS was −0.60 kJ mol^−1 K^−1.

Question: And the “−ΔG” value ([3]; complex [MA], 25 °C)?
Answer: The value was 12.51 kcal/mol.

Question: And the “−ΔG” value ([3]; complex [MA], 37 °C)?
Answer: Its value is 13.61 kcal/mol.

Question: And the “−ΔG” value ([3]; complex [MA], 40 °C)?
Answer: The value was 14.18 kcal/mol.

Question: And the ΔH ([3]; complex [MA])?
Answer: Its ΔH is 19.01 kcal/mol.

Question: What about the ΔS ([3]; complex [MA]) of the same compound?
Answer: Its ΔS is −0.44 kJ mol^−1 K^−1.

Question: And the pKa1 [4, 5]?
Answer: The pKa1 was 2.33.

Question: What about the pKa2 [4, 5] of the same compound?
Answer: Its pKa2 is 9.61.

Question: And the pKa1 [4, 6]?
Answer: Its pKa1 is 2.32.

Question: What about the pKa2 [4, 6] of the same compound?
Answer: Its pKa2 is 9.62.

Question: For O=C(O)[C@@H]1CCCN1 [Pro, reference compound], which pKa1 ([4]; ref Zhu et al. 23) is on record?
Answer: Its pKa1 is 1.99.
